High-throughput results from PubChem BioAssay.
Sampled rows, rich in hits. Any-hit rate of the full collection: about 5.7%.
Mdm2-MdmX inh: disrupts the human Mdm2-MdmX interaction; O15151+Q00987; SaOS-2 split-luciferase Mdm2/MdmX complementation, luminescence; inhibition, % at 8 µM; hit rate 3% among 330,000; AID 485346;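 active = inhibition of at least 50% at 8 µM in the primary screen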
Target sequence (O15151 whole entry, looked up): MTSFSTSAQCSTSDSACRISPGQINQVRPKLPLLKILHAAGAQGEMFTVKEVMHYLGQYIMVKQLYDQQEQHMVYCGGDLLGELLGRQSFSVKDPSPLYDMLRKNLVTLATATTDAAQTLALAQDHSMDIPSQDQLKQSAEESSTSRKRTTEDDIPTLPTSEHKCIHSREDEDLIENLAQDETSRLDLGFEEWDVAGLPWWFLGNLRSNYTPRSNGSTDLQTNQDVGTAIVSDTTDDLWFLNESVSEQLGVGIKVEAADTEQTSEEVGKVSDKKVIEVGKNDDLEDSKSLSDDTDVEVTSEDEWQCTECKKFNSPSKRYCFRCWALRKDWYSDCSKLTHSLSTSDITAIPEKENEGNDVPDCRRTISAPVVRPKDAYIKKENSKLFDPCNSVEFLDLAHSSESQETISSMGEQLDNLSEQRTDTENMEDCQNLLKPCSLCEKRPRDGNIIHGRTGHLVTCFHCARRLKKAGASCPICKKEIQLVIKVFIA
Target sequence (Q00987 whole entry, looked up): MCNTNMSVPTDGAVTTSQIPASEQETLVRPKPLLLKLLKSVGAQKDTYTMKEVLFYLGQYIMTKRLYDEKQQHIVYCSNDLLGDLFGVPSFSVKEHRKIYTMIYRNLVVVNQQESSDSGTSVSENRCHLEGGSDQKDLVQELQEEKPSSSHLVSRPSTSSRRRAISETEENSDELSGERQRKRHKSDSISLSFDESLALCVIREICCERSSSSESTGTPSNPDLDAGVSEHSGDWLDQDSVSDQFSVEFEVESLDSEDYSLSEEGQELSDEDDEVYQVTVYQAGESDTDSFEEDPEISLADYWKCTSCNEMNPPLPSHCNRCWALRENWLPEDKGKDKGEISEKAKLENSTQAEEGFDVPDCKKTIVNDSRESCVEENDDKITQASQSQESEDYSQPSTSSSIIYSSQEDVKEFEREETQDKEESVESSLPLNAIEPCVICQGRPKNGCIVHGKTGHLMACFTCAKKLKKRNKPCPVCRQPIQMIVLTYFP
Calb FLC: C. albicans growth modulation with fluconazole; hit rate 0.57% among 300,000; growth inhibition, % (test concentration not listed); C. albicans CaCi-2 (fluconazole-resistant clinical isolate) + fluconazole, Alamar Blue growth, 48 h;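 active = growth inhibition above about 58% in most replicates, limit read from the data, passing the limit was not always enough; inconclusive = exactly half the replicates above a set limit; inactive = most replicates below a set limit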;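 note: all wells also contain fluconazole at 8 µg/ml as a sub-toxic cotreatment; 0% = median of DMSO wells and 100% = median of geldanamycin control wells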
Beta apoptosis: beta cell apoptosis inhibition; hit rate 0.8% among 300,000; protection from apoptosis, % (no concentration beside the values); AID 435005; INS-1E cytokine-induced death, ATP luminescence, 48 h; percent of positive-control rescue, neutral wells zero;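 active = Every replicate reaches about 75%, or at least half do and their mean reaches it too, limit read from the data; inconclusive = At least half of replicates reach the limit but their mean does not; inactive = Under half of replicates reach the limit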;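 note: 0% = cytokine-treated negative control wells and 100% = positive control rescue; higher means more ATP so stronger rescue from cytokine killing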
SKKanGAS inh: inhibitors of SKKanGAS S. pyogenes growth in kanamycin (SK-promoter or general growth effect); BacTiter-Glo, 6 h; inhibition, % at 7.5 µM; hit rate 1.3% among 300,000; AID 1662;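 active = mean replicate score, as percent of positive control median, at least 50; inconclusive = mean below 50 but one replicate at or above 50; inactive = mean and every replicate below 50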;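 note: strain carries kanamycin resistance gene driven by streptokinase promoter and grows in 40 µg/ml kanamycin; loss of luminescence reflects streptokinase promoter inhibition or plain growth inhibition; 0% = median of DMSO wells and 100% = positive control at its reference dose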
CSC inhib: blocks cancer stem cells; cancer stem cell-like cells viability, luminescence; inhibition, % at 7.5 µM; hit rate 1.1% among 300,000; in the data active = inhibition above about 75%; inconclusive = no clear call, values can overlap the other calls; tested in HMLE shEcad cells
T cruzi inh: blocks replication of Trypanosoma cruzi. T. cruzi beta-gal in NIH3T3, luminescence, 90 h. AID 1885. inhibition, % (no concentration beside the values). hit rate 1.4% among 300,000;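 active = mean inhibition across valid replicates above about 55%, limit read from the data; inconclusive = mean below that limit but half or more replicates reach it; inactive = mean below it, under half of replicates reach it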;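 note: signal also drops with host cell toxicity which is not excluded here; 0% = plate median of DMSO wells and 100% = zero luminescence signal; higher percent means less beta-gal luminescence so fewer parasites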
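Material: NIH/3T3 host cells with β-galactosidase reporter T. cruzi; Input: 5,000 host fibroblasts per well; Medium: DMEM, 2% fetal bovine serum; Compound: 50 nL DMSO compound solution per well; Schedule: 3 h host attachment, then at least 90 h co-culture; Detection: luminescent β-galactosidase signal after 60 min lysis.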
Mdm2-MdmX conf: confirmation of human Mdm2/MdmX interaction inhibitors; hit rate 55% among 10,000; shares compounds with Mdm2-MdmX inh; Mdm2-MdmX binding, luminescent assay; AID 489028; inhibition, % at 8 µM; in the data active = inhibition above about 40%
Full FLuc ctr: counter-screen for Mdm2/MdmX inhibitors: full-length luciferase; hit rate 77% among 6,200; SaOS-2 full-length luciferase counterscreen, luminescence; shares compounds with Mdm2-MdmX inh; inhibition, % at 8 µM;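 active = mean inhibition at 8 µM reaching about 37%, which flags the compound as non-specific, limit read from the data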;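 note: p53-null SaOS-2 cells with luciferase driven by a doxycycline-inducible promoter; compound on cells about two nights before reading with doxycycline added after day one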
Numbers without * were called inactive; ? = inconclusive; · = no result given.

SMILES	Mdm2-MdmX inh	Calb FLC	Beta apoptosis	SKKanGAS inh	CSC inhib	T cruzi inh	Mdm2-MdmX conf	Full FLuc ctr
CCC(C)N(C(=O)CSc1nnc(C)n1C)C1CCS(=O)(=O)C1 (configuration not stated)	-12.7	1.1	·	-2.7	-17.9	0.9	·	·
O=c1cc(-c2ccccc2)[nH]n1-c1nc2ccccc2[nH]1	94.9*	-1.7	33.5	14.2	112.1*	-17.0	25.4	·
Cc1ccc(NC(=S)NC(=O)c2ccc(F)cc2)cc1S(=O)(=O)Nc1cccc(Cl)c1	67.4*	-1.5	16.4	70.2*	60.2	40.4	54.0*	107.5*
CCn1cc(Cl)c(C(=O)N2N=C(c3ccc4ccccc4c3)CC2c2ccccc2O)n1 (configuration not stated)	69.0*	1.6	-8.9	50.2*	26.1	55.9*	40.5*	56.7*
CCN1CCN(Cc2ccc(NC(=O)c3cc(NC(=O)c4cnnc5ccccc45)cc(OC)c3)cc2C(F)(F)F)CC1	52.0*	5.2	10.0	6.1	2.3	18.8	26.5	·
O=C1Nc2ccc(Br)cc2C12NNc1ccccc1O2 (configuration not stated)	76.4*	22.9	-2.5	20.0	82.5*	7.8	22.6	·
CC1(C)Cc2c(c(-c3ccco3)nc3sc4c(NCCN5CCOCC5)ncnc4c23)CO1	50.9*	19.2	4.8	-0.8	27.5	-37.5	8.2	·
C=CCn1c(C)cc(C(=O)Cn2ncc(Cl)c(Cl)c2=O)c1C	·	52.6	-8.3	-1.1	6.3	-25.8	·	·
OC(CN1CCCCC1)Cn1c2ccc(Cl)cc2c2cc(Cl)ccc21 (configuration not stated)	74.9*	20.1	·	4.7	?	81.9*	20.5	·
Cc1c(F)cccc1NS(=O)(=O)c1ccc2c(c1)c(C)cc(=O)n2C	15.1	7.1	0.6	-1.2	1.7	7.7	·	·
Cc1ccc(N(C(=O)CNC(=O)c2cccs2)C(C(=O)NC2CCCC2)c2ccncc2)cc1 (configuration not stated)	-17.4	4.2	-5.5	2.7	-3.5	-13.1	·	·
Nc1c(C(=O)Nc2ccc(S(=O)(=O)N3CCCC3)cc2)sc2nc3ccc(OC(F)(F)F)cc3cc12	89.9*	19.6	98.0*	18.4	32.2	38.9	-11.5	·
O=C(c1ccccc1)N1N=C(c2ccccc2)CC1c1ccccc1O (configuration not stated)	16.6	-0.8	8.6	3.8	-4.1	32.7	·	·
Cc1ccc(C2Oc3ccccc3C3=C2C(c2cccs2)n2ncnc2N3)cc1 (configuration not stated)	58.2*	-6.3	20.6	99.8*	61.3	36.2	69.9*	36.6*
Cc1cc2cc(CCNC(=O)C3c4ccccc4Oc4ccccc43)c(=O)[nH]c2cc1C	62.7*	-5.5	-11.6	-2.4	-6.0	-1.5	14.4	·
COc1ccc(/C=N/n2cnc3c([nH]c4ccc(F)cc43)c2=O)cc1CN1CCCC1	100.4*	-0.3	5.7	-7.1	36.4	37.3	57.3*	51.2*
CN(C)/C=C/C(=O)c1ccc2noc(-c3ccccc3)c2c1	50.9*	-2.2	-13.7	9.8	1.6	-9.4	34.1	·
Cc1cc(NS(=O)(=O)c2ccc(NC(=S)NC(=O)/C=C/c3ccccc3)cc2)no1	18.4	-3.9	-3.5	12.8	8.4	-4.8	·	·
O=C(/C=C/c1ccccc1)c1ccccc1	17.6	·	-7.7	4.4	14.8	-12.9	·	·
CC(C)n1nc(C(=O)Nc2nc3ccc(S(C)(=O)=O)cc3s2)c2ccccc2c1=O	90.9*	-5.3	8.2	-2.4	-7.3	-12.1	56.8*	81.9*
CCOC(=O)Cc1cc(-c2ccccc2)nc2ccc3ccccc3c12	13.3	5.2	4.8	3.3	11.7	19.0	·	·
CC(C)CC(=O)NC(c1ccccc1Cl)c1c(O)ccc2ccccc12 (configuration not stated)	20.8	6.0	-1.5	45.6	15.6	10.2	·	·
CNC(=O)c1[nH]cnc1C(=O)Nc1ccc(Cl)cc1	33.3	1.4	-2.7	5.4	4.1	6.3	·	·
COc1ccc2[nH]c3c(c2c1)CCN1C(=O)C(CC(=O)NCCCn2ccnc2)C[C@H](C(=O)N(C(C)C)C(C)C)[C@@]31C (some centres not stated)	13.9	·	·	·	·	·	·	·
Cc1cccn2c(=O)c3cc(C(=O)NC4CCCC4)n(C)c3nc12	51.1*	1.4	-3.7	-2.4	47.4	4.9	51.1*	67.0*
SMILES	Mdm2-MdmX inh	Calb FLC	Beta apoptosis	SKKanGAS inh	CSC inhib	T cruzi inh	Mdm2-MdmX conf	Full FLuc ctr
O=C(Nc1cccc(Cl)c1)Nc1nnc(CSCCOc2ccc(Cl)cc2)s1	98.7*	11.6	139.3*	22.4	31.1	37.5	90.3*	23.0
Cc1cc(C)c(C)c(S(=O)(=O)NCCN2CCOCC2)c1C	4.7	-2.3	·	5.0	-15.6	3.6	·	·
Cc1ccc(Sc2c([N+](=O)[O-])c(=O)n(C)c3ccccc23)cc1	50.6*	-1.2	-3.5	4.7	118.3*	38.9	14.3	·
COCCn1c(SC(C)C(=O)Nc2ncc(Cl)cc2Cl)nc2ccccc21 (configuration not stated)	66.7*	0.5	-1.1	-0.6	22.1	3.3	50.0*	57.8*
COc1cccc(NC(=O)COC(=O)c2c3c(nc4ccccc24)CCC(C)C3)c1 (configuration not stated)	79.0*	4.3	1.2	-1.8	19.0	72.7*	63.8*	64.0*
CCCCn1c(N)c(N(CCOC)C(=O)COC(=O)COc2cc(C)c(Cl)cc2C(C)C)c(=O)[nH]c1=O	24.7	-0.7	-5.0	5.7	·	-0.2	·	·
CCCCCCc1cc2cc(C(=O)OCC)c(=O)oc2cc1O	63.6*	66.2	1.9	56.0*	32.5	-14.7	10.8	·
O=C(N/N=C/c1ccc(OC(=O)c2ccc(Br)cc2)cc1)c1ccncc1	-10.4	1.5	-1.9	-2.0	-5.7	-17.7	·	·
O=C(NNC(=O)c1ccc(S(=O)(=O)N2CCCCC2)cc1)c1ccc(F)cc1	4.8	-1.2	3.4	0.5	·	9.0	·	·
COc1ccc(-n2ncc3c(N4CCN(c5cccc(C)c5C)CC4)ncnc32)cc1	76.7*	2.5	15.1	-0.4	-4.9	13.2	21.3	·
Cc1ccc(S(=O)(=O)/C(C#N)=C/c2c(Oc3ccc(Cl)cc3)nc3c(C)cccn3c2=O)cc1	58.7*	?	0.9	1.8	5.3	3.0	8.0	·
Cc1ccc(OCCC(=O)OC(C)C(=O)NC2CC2)cc1 (configuration not stated)	37.7	2.1	1.0	-8.2	-3.6	-15.7	·	·
CCN1CCN(Cc2ccc(NC(=O)c3cc(NC(=O)c4nccnc4N)cc(OC)c3)cc2C(F)(F)F)CC1	36.9	-3.4	-11.8	0.9	-15.9	22.5	·	·
CC(C)Cn1c(N)c(C(=O)CSc2ncccn2)c(=O)n(C)c1=O	25.3	-5.3	1.8	-6.6	-8.3	11.2	·	·
O=[N+]([O-])c1ccc(Cl)c(CN2CCN(c3ncccn3)CC2)c1	16.5	-11.5	0.7	10.5	1.9	-0.9	·	·
CN(C)CC(CCC(CN(C)C)C(O)(c1ccccc1)c1ccccc1)C(O)(c1ccccc1)c1ccccc1 (configuration not stated)	100.3*	-18.0	·	-4.7	·	40.0	99.2*	51.8*
Cc1ccc(Nc2nc(-c3ccc(S(=O)(=O)N4CCCC4)cc3)cs2)cc1C	-1.7	10.7	·	5.6	-5.8	21.6	·	·
O=C(O)CN1C(=O)/C(=C\c2cn(-c3ccccc3)nc2-c2ccccc2)SC1=S	8.6	6.5	1.7	23.2	31.0	-1.9	·	·
CC(=O)C1=C(O)C(=O)N(Cc2ccccc2)C1c1ccc([N+](=O)[O-])cc1 (configuration not stated)	15.6	-2.3	-1.8	-1.3	-22.7	-11.4	·	·
